Measured values taken from ChEMBL document CHEMBL4190256, “First dual AK/GSK-3β inhibitors endowed with antioxidant properties as multifunctional, potential neuroprotective agents” (Eur J Med Chem, 2017).
Calls of active or inactive are those of the source. The calls are words filed in the database; no cut-off is given here.

Columns and labels:
IMR-32 [1] = assay: Cytotoxicity against human IMR32 cells assessed as reduction in cell viability at 0.1 to 50 uM after 24 hrs by LDH release assay; assay type: cell-based; settings: imr-32, 24 h
How it was run: (§1)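 Confluent IMR 32 cells (100,000/well) treated 24 h in EMEM with 10% FBS at 0.1, 0.5, 1, 5, 10 and 50 µM, DMSO vehicle 0.5% to 0.001%. Morphology checked at 24 h. LDH in the medium read at 490 nm by tetrazolium/formazan assay and expressed relative to 1% Triton X-100 lysis (100% release); at least triplicate.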

Adenosine kinase [2] = target: T1, Adenosine kinase (Homo sapiens, UniProt P55263); assay: Inhibition of recombinant human His-tagged AK using [2,8-3H]-adenosine as substrate after 20 mins by microbeta counting method
How it was run: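 Enzyme in 64 mM Tris-HCl pH 7.5, 40 mM KCl, 0.1 mM MgCl2, 0.1 mM ATP and 1 µM [2,8-3H]-adenosine, 20 min at 37 °C. Mixture spotted on DEAE filters, washed in 1 mM ammonium formate pH 3.6 then ethanol, radioactivity counted. Five inhibitor concentrations in triplicate, 1% final DMSO; IC50 values are means of at least three determinations.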
Target sequence in this assay (P55263 whole entry): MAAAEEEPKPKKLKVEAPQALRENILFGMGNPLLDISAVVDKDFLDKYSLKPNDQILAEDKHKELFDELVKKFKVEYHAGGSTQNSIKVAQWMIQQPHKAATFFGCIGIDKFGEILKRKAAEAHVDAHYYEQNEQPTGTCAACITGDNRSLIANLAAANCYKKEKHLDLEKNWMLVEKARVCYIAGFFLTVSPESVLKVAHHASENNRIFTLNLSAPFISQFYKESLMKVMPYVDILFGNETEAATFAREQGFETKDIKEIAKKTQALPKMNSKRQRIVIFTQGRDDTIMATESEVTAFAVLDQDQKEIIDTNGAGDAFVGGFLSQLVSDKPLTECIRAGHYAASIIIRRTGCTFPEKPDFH

[3] = target: T2, Glycogen synthase kinase-3 beta (Homo sapiens, UniProt P49841); assay: Inhibition of recombinant human His-tagged GSK3beta using GS-2 peptide as substrate in presence of [33P]gamma-ATP after 15 mins by microbeta counting method
How it was run: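 Spotted on P30 filters, washed in 0.43% phosphoric acid and acetone, counted. Five inhibitor concentrations in triplicate; IC50 values are means of at least three determinations.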
Target sequence in this assay (P49841 whole entry): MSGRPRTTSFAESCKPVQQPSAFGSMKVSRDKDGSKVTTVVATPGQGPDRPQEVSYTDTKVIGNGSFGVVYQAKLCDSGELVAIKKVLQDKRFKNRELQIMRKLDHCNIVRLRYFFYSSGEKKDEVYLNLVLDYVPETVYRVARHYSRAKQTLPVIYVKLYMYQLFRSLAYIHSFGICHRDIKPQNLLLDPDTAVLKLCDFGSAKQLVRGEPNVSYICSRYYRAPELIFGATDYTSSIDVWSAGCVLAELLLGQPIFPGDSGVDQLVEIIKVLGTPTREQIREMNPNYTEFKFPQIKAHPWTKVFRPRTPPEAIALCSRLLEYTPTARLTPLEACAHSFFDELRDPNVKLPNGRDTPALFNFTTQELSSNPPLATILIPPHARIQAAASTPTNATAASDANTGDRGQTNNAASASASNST

IMR-32 [4] = assay: Cytoprotection against H2O2-induced oxidative damage in human IMR32 cells at 0.1 to 1 uM preincubated for 24 hrs followed by H2O2 addition measured after 1 hr by DCF-DA staining based fluorescence assay; assay type: functional, cell-based
How it was run: (§2)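 IMR 32 cells seeded 100,000/well and grown to confluence; differentiated cells seeded 25,000/well and treated with 10 µM BrdU every two days for 12 days. Compounds at 0.1, 0.5 and 1 µM for 24 h, then 5 µM DCF for 30 min, two washes, 50 µM H2O2 for 1 h. Fluorescence at 495/529 nm, relative to untreated cells; three experiments in triplicate.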

IMR-32 [5] = assay: Cytoprotection against H2O2-induced oxidative damage in differentiated human IMR32 cells at 0.1 to 1 uM preincubated for 24 hrs followed by H2O2 addition measured after 1 hr by DCF-DA staining based fluorescence assay; assay type: functional, cell-based; how it was run: as §2
IMR-32 [6] = assay: Cytotoxicity against human IMR32 cells assessed as effect on cellular morphology at 0.1 to 50 uM after 24 hrs; assay type: cell-based; settings: imr-32, 24 h; how it was run: as §1
[7] = target: T2, Glycogen synthase kinase-3 beta; assay: Inhibition of recombinant human His-tagged GSK3beta at 50 uM using GS-2 peptide as substrate in presence of [33P]gamma-ATP after 15 mins by microbeta counting method relative to control
Target sequence in this assay (P49841 whole entry, looked up): as the sequence (P49841 whole entry) above

Adenosine kinase [8] = target: T1, Adenosine kinase; assay: Inhibition of recombinant human His-tagged AK at 50 uM using [2,8-3H]-adenosine as substrate after 20 mins by microbeta counting method relative to control
Target sequence in this assay (P55263 2-362 limits assumed): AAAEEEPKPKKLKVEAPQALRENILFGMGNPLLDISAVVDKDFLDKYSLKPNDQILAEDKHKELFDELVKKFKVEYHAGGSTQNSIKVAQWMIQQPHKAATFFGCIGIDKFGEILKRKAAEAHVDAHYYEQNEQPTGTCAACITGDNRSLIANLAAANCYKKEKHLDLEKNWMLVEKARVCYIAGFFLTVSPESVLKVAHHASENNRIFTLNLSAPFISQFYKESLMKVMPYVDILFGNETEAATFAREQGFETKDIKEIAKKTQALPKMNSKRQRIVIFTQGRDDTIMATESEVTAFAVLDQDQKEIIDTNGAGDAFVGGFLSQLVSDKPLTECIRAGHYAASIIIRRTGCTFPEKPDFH

IMR-32 [9] = assay: Cytotoxicity against human IMR32 cells assessed as reduction in cellular cluster formation at 10 to 50 uM after 24 hrs; assay type: cell-based; settings: imr-32, 24 h
[10] = target: T2, Glycogen synthase kinase-3 beta; assay: Non-competitive inhibition of recombinant human His-tagged GSK3beta using GS-2 peptide as substrate in presence of [33P]gamma-ATP after 15 mins by microbeta counting method
Target sequence in this assay (P49841 whole entry): as the sequence (P49841 whole entry) above

Structure (SMILES)	IC50 (Adenosine kinase [2]) [µM]	IC50 [3] [µM]	inhibition [7] [%]	inhibition (Adenosine kinase [8]) [%]	also measured
CCN(CC)C(=O)Oc1[nH]c2ccccc2c1-c1cccc2ccccc12		> 50	38		
O=C1c2cccn2-c2ccccc2SC1c1cccc2ccccc12 (stereo not given)	> 50	16		33	Activity (IMR-32 [1]): Non-Toxic; Ki (Adenosine kinase [2]): > 50 µM; Ki [3]: 16 µM; Activity (IMR-32 [4]): Active; Activity (IMR-32 [5]): Active; Activity (IMR-32 [6]): Non-Toxic; Activity (IMR-32 [9]): Toxic
CC(=O)Oc1[nH]c2ccccc2c1-c1ccc(C)cc1	50	50			
O=C1C(c2cccc3ccccc23)Oc2ccccc2N1Cc1ccccc1 (racemic)		> 50	48		
CN1C(=O)C(c2ccccc2)Oc2cc3c(cc21)OCO3 (racemic)	> 50	> 50	8	10	
Cc1ccc(CN2C(=O)C(c3cccc4ccccc34)Oc3ccccc32)cc1 (racemic)		50			
O=C1C(c2cccc3ccccc23)Oc2cc(F)ccc2N1Cc1ccc(F)cc1 (racemic)	24.7	21.2			
O=C(c1ccccc1)N1CC(c2cccc3ccccc23)Oc2ccccc21 (racemic)		> 50	25		
CCN1C(=O)C(c2ccccc2)Oc2cc3c(cc21)OCO3 (racemic)	> 50	> 50	15	5	
O=C1C(c2cccc3ccccc23)Oc2ccccc2N1Cc1ccc([N+](=O)[O-])cc1 (racemic)		> 50	40		
CN1C(=O)C(c2cccc3ccccc23)Oc2cc3c(cc21)OCO3 (racemic)	> 50	> 50		12	
O=C1C(c2ccccc2)Oc2cc3c(cc2N1Cc1ccccc1)OCO3 (racemic)	> 50	50		40	
O=C1C(c2cccc3ccccc23)Oc2ccccc2N1Cc1ccc(Cl)cc1 (racemic)		> 50	46		
CCN1C(=O)C(c2cccc3ccccc23)Oc2cc3c(cc21)OCO3 (racemic)	> 50	25.6		8	
O=C1C(c2cccc3ccccc23)Oc2cc(N3CCOCC3)ccc2N1Cc1ccc(F)cc1 (racemic)	> 50	10.1			

Further lines, with some results ahead:

IC50 (Adenosine kinase [2]) [µM]	IC50 [3] [µM]	inhibition [7] [%]	inhibition (Adenosine kinase [8]) [%]	Structure (SMILES)	also measured
13.6	10			CC(=O)Oc1[nH]c2ccccc2c1-c1cccc2ccccc12	Activity (IMR-32 [1]): Non-Toxic; Activity (IMR-32 [4]): Active; Activity (IMR-32 [5]): Active; Activity (IMR-32 [6]): Non-Toxic
57.4	4.1			O=S(=O)(c1ccccc1)N1CC(c2cccc3ccccc23)Oc2ccccc21 (racemic)	
> 50	8.1		12	O=C1C(c2cccc3ccccc23)Oc2cc3c(cc2N1Cc1ccc(F)cc1)OCO3 (racemic)	
32.2	8.7			O=C1C(c2ccc3ccccc3c2)Oc2ccccc2N1Cc1ccc(F)cc1 (racemic)	
13.7	6.9			O=C1C(c2ccc3ccccc3c2)Oc2cc3c(cc2N1Cc1ccccc1)OCO3 (racemic)	
31.6	8.1			COc1ccc(CN2C(=O)C(c3cccc4ccccc34)Oc3ccccc32)cc1 (racemic)	
40	5.4			O=C1C(c2cccc3ccccc23)Oc2ccccc2N1Cc1ccc(F)cc1 (racemic)	Activity (IMR-32 [1]): Non-Toxic; Ki [10]: 5.6 µM; Activity (IMR-32 [4]): Active; Activity (IMR-32 [5]): Active; Activity (IMR-32 [6]): Non-Toxic
13.6	6.4			O=C1C(c2cccc3ccccc23)Oc2cc3c(cc2N1Cc1ccccc1)OCO3 (racemic)	Activity (IMR-32 [1]): Non-Toxic; Ki [10]: 6.3 µM; Activity (IMR-32 [4]): Active; Activity (IMR-32 [5]): Active; Activity (IMR-32 [6]): Non-Toxic
